Efflux pump mplx: inhibitors of Candida efflux pumps in yeast, primary screen, S. cerevisiae, Nile Red, multiplex | S. cerevisiae Candida pump triplex | inhibition, % at 10 µM | hit rate 0.44% among 330,000;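 active = plate passing quality check with inhibition over a set limit, or well fluorescence over plate mean plus 4 SD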;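 note: Nile Red retained in pooled yeast measured as flow cytometry median fluorescence; higher means more Nile Red kept so more efflux inhibition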
MC4R barr agon: MC4R agonists recruiting beta-arrestin, primary screen, cell-based, luminescence, agonist arm of biased-ligand search | U2OS MC4R beta-arrestin complementation; percent of melanotan II response, DMSO zero | activation, % at 8.9 µM | hit rate 0.98% among 360,000 | AID 540308, 2011;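 active = activation above a per-plate cutoff, the mean activation of sample wells on that plate plus 3 SD, cut at about 8% in these data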
Target sequence (P32245 whole entry, looked up): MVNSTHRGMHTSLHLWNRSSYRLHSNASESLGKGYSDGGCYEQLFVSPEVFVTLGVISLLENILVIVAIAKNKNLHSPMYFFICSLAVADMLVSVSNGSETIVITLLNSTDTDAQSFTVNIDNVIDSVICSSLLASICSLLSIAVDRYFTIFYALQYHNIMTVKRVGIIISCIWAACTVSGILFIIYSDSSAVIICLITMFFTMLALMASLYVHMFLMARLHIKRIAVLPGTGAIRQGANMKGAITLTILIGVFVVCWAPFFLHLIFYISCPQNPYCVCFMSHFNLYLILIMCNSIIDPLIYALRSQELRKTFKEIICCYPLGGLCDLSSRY
Calb FLC: C. albicans growth inhibition with fluconazole, primary screen, CaCi-2 strain, Alamar Blue fluorescence. C. albicans CaCi-2 (fluconazole-resistant clinical isolate) + fluconazole, 48 h. growth inhibition, % (test concentration not listed). hit rate 0.57% among 300,000. AID 1979, 2009;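 active = growth inhibition above about 58% in most replicates, limit read from the data, passing the limit was not always enough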;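 note: all wells also contain fluconazole at 8 µg/ml as a sub-toxic cotreatment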
TAG inh: inhibitors of triacylglycerol accumulation, primary screen, cell-based, uHTS, fluorescence, H9c2. H9c2 cells, Nile Red lipid (TAG) fluorescence; cells loaded with 200 µM oleic acid. inhibition, % at 12.5 µM. hit rate 0.66% among 230,000;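 active = pattern-corrected inhibition of lipid staining of at least 50% with the nuclear-stain viability signal not falling by more than 50%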
MC4R antag cAMP: MC4R antagonists of cAMP signaling, primary screen, cell-based, TR-FRET, antagonist arm of biased-ligand search; hit rate 0.48% among 360,000; inhibition, % at 6.5 µM; MC4R-expressing cells, MTII-stimulated cAMP, LANCE TR-FRET;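 active = inhibition above its plate's cutoff, the mean of tested wells on that plate plus 3 SD, cut at about 29% in these data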
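Test system: U2OS cells stably expressing human melanocortin 4 receptor (MC4R); also added: Melanotan II challenge; compound: 6.5 µM single dose; timing: 30-min compound preincubation, 1-h Melanotan II challenge, 1-h detection, room temperature; signal: Eu-cAMP/anti-cAMP TR-FRET, emission 671 nm; repeats: one well per compound, no replicates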
GalR3 antag: GalR3 antagonists in HEK293 cells, primary screen, cell-based, fluorescence readout | HEK293 GalR3-CNG cAMP membrane potential fluorescence; galR3 body fused to GalR1 C-terminus | Galanin receptor type 3 (Homo sapiens), O60755 | hit rate 0.44% among 360,000 | inhibition, % at 3 µM;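 active = inhibition above the screen-wide average plus 3 SD, cut at about 13% in these data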;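 note: forskolin and galanin both at EC90 stimulate the cells; cAMP rise reported by CNG channel membrane potential dye signal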
Target sequence (O60755 1-299 limits assumed): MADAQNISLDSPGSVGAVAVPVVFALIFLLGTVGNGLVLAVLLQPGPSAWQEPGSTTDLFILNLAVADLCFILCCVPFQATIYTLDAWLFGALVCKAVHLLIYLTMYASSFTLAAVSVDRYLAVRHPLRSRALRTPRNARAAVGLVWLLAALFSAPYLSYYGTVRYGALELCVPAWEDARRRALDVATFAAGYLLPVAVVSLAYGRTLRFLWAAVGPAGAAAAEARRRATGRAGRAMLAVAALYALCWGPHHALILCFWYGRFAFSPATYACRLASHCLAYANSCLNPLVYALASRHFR
Each line names hits and unclear results; the compound was inactive in the other large screens. This is a sample that favours compounds with a hit; in the whole collection about 2.9% have one here.

C[C@H](O)[C@@H]1C(=O)N2CCc3ccc(-c4ccccc4)cc3[C@@H]2C[C@@H]1N(C)C(=S)Nc1ccc(F)cc1	none (no result: Efflux pump mplx, Calb FLC)
COC(=O)c1ccc(COc2ccc(/C=C(\C#N)c3nc4ccccc4[nH]3)cc2OC)o1	Calb FLC 79 (no result: TAG inh)
O=C1CC(=O)N(C2CCCCC2)C(=O)N1c1ccccc1S(=O)(=O)Oc1ccccc1	none (no result: Efflux pump mplx, MC4R barr agon, Calb FLC, TAG inh, MC4R antag cAMP)
N/C(Cc1nc(-c2ccc(Br)cc2)cs1)=N\O	Calb FLC 98.7
CN(C)C(=O)c1cccc(-c2cnc3c(NC=O)cc(-c4ccccc4N(C)C)cn23)c1	MC4R barr agon 9.2 (no result: Efflux pump mplx, Calb FLC)
COc1cccc(/C=N/Nc2nc(Nc3ccc([N+](=O)[O-])cc3)nc(N3CCCC3)n2)c1O	Calb FLC 72 (no result: TAG inh)
COc1ccccc1N(/N=C1\Sc2ccccc2C1=O)C(C)=O	TAG inh 69
CCCCS(=O)(=O)/C=C\C1C2C=CC(C2)C1S(=O)(=O)CCCC (configuration not stated)	none
O=C(C(=O)N1CCC(CNC(=O)C2COc3ccccc3O2)CC1)c1cc2ccccc2o1 (configuration not stated)	none (no result: Efflux pump mplx, MC4R barr agon, Calb FLC, TAG inh, MC4R antag cAMP)
COc1ccc(NC(=O)CCNS(=O)(=O)c2ccc(Cl)c([N+](=O)[O-])c2)cc1S(N)(=O)=O	none (no result: TAG inh)
Cc1ccc(-c2ccc(=O)n(CC(=O)N3CCN(c4cc(Cl)ccc4C)CC3)n2)cc1	MC4R barr agon 8.5 (no result: TAG inh)
CC(=O)c1nn(-c2cccc(Cl)c2)cc1C(=O)c1ccco1	none
Cc1cc2c(cc(C(=O)OCC(=O)NCc3ccco3)n2C)s1	Calb FLC 102
O=C1N=C(N2CCN(c3ccccc3)CC2)S/C1=C\c1cn[nH]c1-c1ccccc1	MC4R barr agon 8.5 (no result: TAG inh)
O=C(CCl)N(CCc1ccccc1)CCc1ccccc1	MC4R barr agon 8.3 (no result: TAG inh)
CCOC(=O)C1=CCC(c2ccc(CC)cc2)N(S(=O)(=O)c2ccc(C)cc2)C1 (configuration not stated)	none (no result: Efflux pump mplx, MC4R barr agon, Calb FLC, TAG inh, MC4R antag cAMP)
C/C(=N\OCc1ccc(C#N)cc1)c1cc2ccccc2o1	Calb FLC 78
CC1=C(C(=O)N2CCCCCC2)CC(CC(=O)NCC2CCCCC2)C(=O)N1Cc1ccc(F)cc1 (configuration not stated)	none (no result: Efflux pump mplx, MC4R barr agon, Calb FLC, TAG inh, MC4R antag cAMP)
C/C(=N\Nc1ccc([N+](=O)[O-])cc1)c1ccc(O)cc1	Calb FLC 113 (no result: TAG inh)
COc1cc(OC)c(NC(=O)C(Sc2nc(C)cc(C)c2C#N)c2ccccc2)cc1Cl (configuration not stated)	none (no result: Efflux pump mplx, MC4R barr agon, Calb FLC, TAG inh, MC4R antag cAMP)
C/C(=N/NC(=O)c1cc(O)c(O)c(O)c1)c1ccc([N+](=O)[O-])cc1	Calb FLC 91 (no result: Efflux pump mplx, TAG inh)
COc1cccc(-c2cnc3c(NC=O)cc(-c4ccccc4)cn23)c1	none (no result: Efflux pump mplx, Calb FLC)
Cc1ccc(NC(=O)OCCN(C)C(=O)Nc2ccc(C)cc2C)c(C)c1	none (no result: Efflux pump mplx, MC4R barr agon, Calb FLC, TAG inh, MC4R antag cAMP)
CCCC(=O)NC(c1ccccc1)c1ccc2cccnc2c1O (configuration not stated)	Calb FLC 86.3
CC1=CC2=NC(=O)/C(=C/c3cccn3Cc3ccccc3)C(=N)N2O1	none
C=C(C(=O)c1ccccc1)C(C)C(=C)C(=O)c1ccccc1	TAG inh 55
c1ccc2c(-c3cccc4nccn34)cncc2c1	none (no result: Efflux pump mplx, Calb FLC)
COC(=O)C(C)Sc1nc2c(c(=O)n(C)c(=O)n2C)n1CCC(C)C (configuration not stated)	none (no result: TAG inh)
O=C(CCN1C(=O)c2ccccc2C1=O)c1ccccc1	none (no result: Efflux pump mplx, Calb FLC)
CCN(CCC(=O)Nc1cc(OC)ccc1OC)Cc1ccccc1	none (no result: Efflux pump mplx, MC4R barr agon, Calb FLC, TAG inh, MC4R antag cAMP)
Cc1cccc(C)c1NC(=O)C1(C)CSCC(=O)N1CCCN1CCOCC1 (configuration not stated)	none (no result: Efflux pump mplx, MC4R barr agon, Calb FLC, TAG inh, MC4R antag cAMP)
COc1cccc(Cn2c(NCc3cccnc3)nc3c2c(=O)n(C)c(=O)n3C)c1	none
CCC1(c2ccc(Cl)cc2)NC(=S)N(c2ccccc2)N1 (configuration not stated)	Calb FLC 117.4 (no result: TAG inh)
COc1ccc(CNCCNC(=O)c2ccco2)c(OC)c1OC	Calb FLC 91
C[C@@H]1CN([C@@H](C)CO)C(=O)CCCn2nncc2CO[C@@H]1CN(C)C(=O)Nc1ccccc1C(F)(F)F	none (no result: Efflux pump mplx, Calb FLC)
CCCCCCCCCCCCNC[C@@H]1CSCCS(=O)(=O)N1	none (no result: Efflux pump mplx, MC4R barr agon, Calb FLC, TAG inh, MC4R antag cAMP)
CC(CCC(C)C(C)(C)C)[C@@H]1CC[C@H]2C3C[C@H](OS(O)(=S)=S)[C@H]4C[C@H](OS(O)(=S)=S)[C@@H](OS(O)(=S)=S)C[C@]4(C)[C@H]3CC[C@]12C (some centres not stated) (tested in a mixture with another compound)	Efflux pump mplx 2.1 (no result: Calb FLC, GalR3 antag)
S=c1[nH]nc(C2(c3ccccc3)CCCC2)o1	none
CCN1/C(=C/C(C)=C/c2sc3ccccc3[n+]2CC)Sc2ccccc21	Calb FLC 103
O=C(Nc1cnn(Cc2ccc(F)cc2)c1)c1cc(-c2cccs2)on1	MC4R barr agon 13.3 (no result: TAG inh, GalR3 antag)
CC(C)CCc1noc(CN(C)CCC2CCOCC2)n1	none
CCCCn1c(SCC(=O)Nc2cccc(OC)c2)nc2ccc(N3CCOCC3)cc2c1=O	Calb FLC 96
CCOC(=O)CSc1nc2sc(C)c(C)c2c(=O)[nH]1	none
C=C(C)COc1ccc(-c2n[nH]c(C)c2-c2ccc(OC)cc2)c(O)c1	MC4R barr agon 9.6
O=C(Nc1cccc(Cl)c1)c1nc[nH]c1C(=O)NCCN(CCNC(=O)c1[nH]cnc1C(=O)Nc1cccc(Cl)c1)CCNC(=O)c1[nH]cnc1C(=O)Nc1cccc(Cl)c1	TAG inh 75 (no result: Calb FLC)
O=c1ccn2c(n1)OC1CC2OC1COC(c1ccccc1)(c1ccccc1)c1ccccc1 (configuration not stated)	none (no result: Efflux pump mplx, MC4R barr agon, Calb FLC, TAG inh, MC4R antag cAMP)
Oc1c(C(c2ccc(Cl)cc2)N2CCCC2)cc(Cl)c2cccnc12 (configuration not stated)	Calb FLC 99
N=C(N)SCc1cn(-c2ccccc2)nc1-c1ccc(Br)cc1	MC4R barr agon 16.6 (no result: Efflux pump mplx)
O=C(c1cc2ccccc2cc1O)N1CCN(c2ccccc2O)CC1	Calb FLC 76.6
Cc1ccc(-n2ncc3c(N4CCCC4)ncnc32)c(C)c1	none (no result: TAG inh)
CC1CCN(C(=O)COC(=O)c2cccc(S(=O)(=O)N3CCOCC3)c2)CC1	none (no result: Efflux pump mplx, Calb FLC)
COc1ccc(C(C(=O)Nc2ccc(F)cc2)N2CCN(CC(=O)N3CCCC3)CC2)cc1 (configuration not stated)	none (no result: Efflux pump mplx, MC4R barr agon, Calb FLC, TAG inh, MC4R antag cAMP)
COc1ccc(/C=N\NC(=O)c2ccc(-c3ccccc3)cc2)cc1COC(C)=O	MC4R barr agon 9.1
COc1ccccc1CNC(=O)C(=O)NCC1CCCN1S(=O)(=O)c1cc(C)ccc1C (configuration not stated)	none (no result: Efflux pump mplx, Calb FLC)
Nc1c(C(=O)Nc2ccc3c(c2)OCCO3)nnn1Cc1ccc(Cl)cc1	none
COc1cccc(-c2cnc3c(NC=O)cc(-c4ccccc4Oc4ccccc4)cn23)c1	MC4R barr agon 8.8 (no result: Efflux pump mplx, Calb FLC)
COc1cccc(OC)c1-c1nn2c(-c3cc(-c4ccccc4)n[nH]3)nnc2s1	MC4R barr agon 36

Screening results (PubChem BioAssay)
